# Results: publication PMC12412049 (Journal of controlled release : official journal of the …, 2025)
# Experiments:
# U87MG tumor [1] = assay: PET imaging in U87MG tumor-bearing mice; conditions: mouse, in vivo; for Tumor uptake (PET ROI analysis): iv, 7.4 MBq
# U87MG tumor [2] = assay: Biodistribution study in U87MG tumor-bearing mice; conditions: mouse, in vivo
# U87MG cells [3] = assay: Intracellular GSH content measurement; format: cell-based, human; conditions: 24 h co-incubation
# Summary of the method: (§1)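 U87MG cells were seeded at 2 × 10^5 cells/well and grown 24 h at 37°C. They were then exposed 24 h in serum-free medium to PBS or to unlabeled or 64Cu-labeled peptide conjugate at 0, 25, 50 or 100 μM. Cells were PBS-washed, trypsinized, pelleted at 3000 rpm for 3 min and washed. Intracellular GSH (GSH/GSSG) and ROS were read with commercial kits. Values are mean ± SD.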
# [4] = TEM morphology of self-assembled peptide; format: physicochemical
# Summary of the method: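 Peptide was dissolved in water above its CMC, with or without 1 mM GSH added to mimic intracellular reducing conditions. Samples were incubated 10 min, applied to copper grids and air-dried overnight. Particle morphology and size were imaged by TEM, with size given as mean ± SD.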
# [5] = DLS hydrodynamic diameter and zeta potential; format: physicochemical; conditions: mean ± SD
# Critical micelle = format: physicochemical; conditions: pyrene fluorescent probe, tangent method; DP1R 0.1-100 μM, each with 1 mM GSH
# U87MG cells [6] = assay: Intracellular ROS level assay; format: cell-based, human; conditions: 24 h co-incubation
# Summary of the method: as §1
# U87MG tumor [7] = assay: Tumor section staining; format: in vivo, mice; conditions: tumor sections
# U87MG cells [8] = assay: In vitro uptake in U87MG cells; format: cell-based, human; conditions: for Uptake percentage dose (%AD), total / Uptake %AD, intracellular: mean ± SD; for Uptake %AD, intracellular: internalized fraction (1 M NaOH lysis); for Share of radioactivity internalized by cells: after co-incubation 4 h
# U87MG tumor [9] = assay: In vivo radiotherapy in U87MG tumor-bearing mice; conditions: for Median survival: U87MG glioma-bearing mice; for Median survival / Tumor weight at the end of the treatment / Tumor volume: 66.6 MBq; for Tumor weight at the end of the treatment / Tumor volume: U87MG tumor-bearing mice, mean ± SD; for Tumor weight at the end of the treatment: 20 days post-treatment, n = 5/group
# MCF-7 tumor [10] = test system: MCF-7 tumor; set-up: species or system mice; conditions: mouse, in vivo
# MCF-7 tumor [11] = test system: MCF-7 tumor; set-up: species or system mice; conditions: mouse, in vivo, 72 h
# U87MG cells [12] = assay: CCK-8 cell viability of U87MG cells with radiolabeled compounds; conditions: 0.1 and 0.2 MBq
# [13] = normalized to stained control (set as 1.0), mean ± SD
# [14] = 0.05 MBq, 4 h, 37°C, gamma counter
compound,measurement,setting,value
[^64Cu]Cu-DOTA-PEP2-c(RGDyK) (head to tail) [[^64Cu]Cu-DP2R],Tumor uptake (PET ROI analysis),U87MG tumor [1]; 4 h,5.53 ± 0.36 %ID/g
same,Tumor uptake (PET ROI analysis),U87MG tumor [1]; 72 h,2.93 ± 0.36 %ID/g
same,Lower 72h tumor retention relative to DP1R probe,U87MG tumor [2],58%
same,Tumor uptake (biodistribution),U87MG tumor [2]; 72 h,3.28 ± 0.45 %ID/g
DOTA-PEP1-c(RGDyK) (head to tail) [DP1R],Reduction of intracellular GSH levels,U87MG cells [3]; 25 μM,17%
same,Reduction of intracellular GSH levels,U87MG cells [3]; 100 μM,exceeding 52%
same,Nanostructure formation under TEM,[4]; absence of GSH incubation,no nanostructure formation was observed
same,Average diameter of micelle-like structures under TEM,"[4]; in water above the CMC, 1 mM GSH, 10 min incubation, mean ± SD",approximately 27.55 ± 6.43 nm
same,Hydrodynamic diameter,"[5]; DLS in PBS, after incubation with GSH",284.28 ± 27.99 nm
same,Zeta potential,[5]; after incubation with GSH,−36.43 ± 1.89 mV
same,Zeta potential,[5]; before incubation with GSH,3.65 ± 0.49 mV
same,Critical micelle concentration (CMC),Critical micelle,13.962 µM
[^64Cu]Cu-DOTA-PEP1-c(RGDyK) (head to tail) [[^64Cu]Cu-DP1R],Effect on intracellular ROS level (in words),U87MG cells [6],enhance the ROS level
same,Effect on intracellular GSH (in words),U87MG cells [3],effectively reduce intracellular GSH
same,Retention index (RI),U87MG tumor [1],21.90% (± 41.29%)
same,Tumor retention vs. control via PET imaging,U87MG tumor [1],2 fold
same,Tumor uptake (PET ROI analysis),U87MG tumor [1]; 4 h,6.90 ± 0.98 %ID/g
same,Tumor uptake (PET ROI analysis),U87MG tumor [1]; 72 h,6.20 ± 1.61 %ID/g
same,Apoptotic induction (TUNEL) vs PBS group,U87MG tumor [7],101.6 fold
same,Ki-67 relative expression (proliferative activity),"U87MG tumor [7]; IHC, normalized to stained control (set as 1.0), mean ± SD",1.35 ± 0.17
same,ROS relative fluorescence intensity,U87MG tumor [7]; [13],7.87 ± 0.70
same,TUNEL relative fluorescence intensity (apoptosis),U87MG tumor [7]; [13],140.21 ± 24.88
same,γ-H2AX relative fluorescence intensity (DNA damage),U87MG tumor [7]; [13],59.3 ± 11.49
same,Decrease in Ki-67 index,U87MG tumor [7]; vs PBS group,3.1 fold
same,Uptake %AD relative to the [^64Cu]Cu-DR group,"U87MG cells [8]; 0.05 MBq, 4 h",5.83 times
same,"Uptake percentage dose (%AD), total",U87MG cells [8]; [14],9.09 ± 0.48 %AD
same,"Uptake %AD, intracellular","U87MG cells [8]; 0.05 MBq, 4 h",8.27 ± 0.44 %AD
same,Share of radioactivity internalized by cells,U87MG cells [8]; 0.05 MBq,90.98%
same,"Uptake percentage dose (%AD), total","U87MG cells [8]; 0.1 MBq, 4 h",7.50 ± 0.32 %AD
same,Median survival,U87MG tumor [9],36 days
same,Tumor weight at the end of the treatment,U87MG tumor [9],0.25 ± 0.03 g
same,Tumor volume,U87MG tumor [9]; twenty days after injection,122.20 ± 19.92 mm^3
same,Tumor volume of PBS group relative to treated group,U87MG tumor [9]; twenty days after injection,12.1 times
same,Tumor volume of [^64Cu]Cu-DR group relative to [^64Cu]Cu-DP1R group,U87MG tumor [9]; twenty days after injection,3.33 times
same,Tumor uptake in MCF-7 subcutaneous tumor model (in words),MCF-7 tumor [10],no significant tumor uptake
same,Tumor uptake (biodistribution),MCF-7 tumor [11],0.47 ± 0.10 %ID/g
same,Blood pool uptake (biodistribution),U87MG tumor [2]; 72 h,1.01± 0.5 %ID/g
same,Kidneys uptake (biodistribution),U87MG tumor [2]; 72 h,1.43 ± 0.09 %ID/g
same,Tumor uptake (biodistribution),U87MG tumor [2]; 72 h,7.79 ± 1.08 %ID/g
[^64Cu]Cu-DOTA-c(RGDyK) [[^64Cu]Cu-DR],"Uptake percentage dose (%AD), total",U87MG cells [8]; [14],1.56 ± 0.78 %AD
same,"Uptake %AD, intracellular","U87MG cells [8]; 0.05 MBq, 4 h",0.10 ± 0.02 %AD
same,Share of radioactivity internalized by cells,U87MG cells [8]; 0.05 MBq,87.82%
same,Median survival,U87MG tumor [9],26 days
same,Tumor weight at the end of the treatment,U87MG tumor [9],0.87 ± 0.03 g
same,Tumor volume,U87MG tumor [9]; twenty days after injection,407.00 ± 66.34 mm^3
"[Cl][64Cu][Cl] [[^64Cu]CuCl2, reference compound]",Uptake by U87MG cells (in words),"U87MG cells [8]; 0.05-1 MBq, 4 h",Negligible uptake
same,Median survival,U87MG tumor [9],20 days
same,Tumor weight at the end of the treatment,U87MG tumor [9],2.36 ± 0.35 g
same,Cytotoxicity against tumor cells (in words),U87MG cells [12],Neither 0.1 MBq nor 0.2 MBq free [^64Cu]CuCl2 demonstrated notable cytotoxicity
